Results from ChEMBL document CHEMBL1121602, “Analogues of 8-[[6-(diethylamino) hexyl]amino]-6-methoxy-4-methylquinoline as candidate antileishmanial agents” (1980).
Activity calls are given as the source filed them. The calls are words filed in the database; no cut-off is given here.

Experiments:
Cricetinae gen. sp. [1] = test: Antileishmanial activity against Leishmania donovani in hamsters at a concentration of 13 mg/kg (toxic); assay type: functional
Outline: (§1)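 L. donovani infection in hamsters, following an earlier-cited protocol. Meglumine antimoniate was the reference drug. A G index, the activity of each test agent relative to the reference, was calculated from the dose-response data.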

[2] = G index = SD90 for meglumine antimoniate / SD90 for the compound; assay type: functional; outline: as §1
Cricetinae gen. sp. [3] = test: Antileishmanial activity against Leishmania donovani in hamsters at a concentration of 0.81 mg/kg; assay type: functional; outline: as §1
Cricetinae gen. sp. [4] = test: Antileishmanial activity against Leishmania donovani in hamsters at a concentration of 0.20 mg/kg; assay type: functional; conditions: dose 0.2 mg/kg; outline: as §1
Cricetinae gen. sp. [5] = test: Antileishmanial activity against Leishmania donovani in hamsters at a concentration of 52 mg/kg; assay type: functional; outline: as §1
Cricetinae gen. sp. [6] = test: Antileishmanial activity against Leishmania donovani in hamsters at a concentration of 13 mg/kg; assay type: functional; outline: as §1
Cricetinae gen. sp. [7] = test: Antileishmanial activity against Leishmania donovani in hamsters at a concentration of 0.05 mg/kg; assay type: functional; outline: as §1
Cricetinae gen. sp. [8] = test: Antileishmanial activity against Leishmania donovani in hamsters at a concentration of 13 mg/kg; I = inactive; assay type: functional, organism-based; design: dose 13 mg/kg; outline: as §1
Cricetinae gen. sp. [9] = test: Antileishmanial activity against Leishmania donovani in hamsters at a concentration of 208 mg/kg.; assay type: functional; outline: as §1
Cricetinae gen. sp. [10] = test: Antileishmanial activity against Leishmania donovani in hamsters at a concentration of 0.81 mg/kg; I = inactive; assay type: functional, organism-based; design: dose 0.81 mg/kg; outline: as §1

Row | SMILES | Supression (Cricetinae gen. sp. [1]) [%] | G Index [2] | Supression (Cricetinae gen. sp. [3]) [%] | Supression (Cricetinae gen. sp. [4]) [%] | Supression (Cricetinae gen. sp. [5]) [%] | Supression (Cricetinae gen. sp. [6]) [%] | Supression (Cricetinae gen. sp. [7]) [%] | Supression (Cricetinae gen. sp. [8]) | Supression (Cricetinae gen. sp. [9]) [%] | Supression (Cricetinae gen. sp. [10])
1 | COc1cc(NCCCCCC(C)NC(C)C)c2nccc(C)c2c1.Cl (stereo unspecified) | 95.4 | 300 | 100 | 97.3 |  |  |  |  |  | 
2 | COc1cc(NCCCCCCNC2CCC2)c2nccc(C)c2c1.Cl |  | 188 | 99.2 |  | 100 | 100 |  |  |  | 
3 | CCN(CC)CCCCCNc1cc(OC)cc2c(C)ccnc12 |  | 178 | 100 | 91.5 | 100 | 100 |  |  |  | 
4 | CCN(CC)CCCCCCNc1cc(OC)cc2c(C)ccnc12 [SITAMAQUINE] |  | 474 | 100 | 99.6 |  |  | 83.7 |  |  | 
5 | COc1cc(NCCCCCCN(C(C)C)C(C)C)c2nccc(C)c2c1.Cl.Cl |  | 310 | 100 | 97.4 |  | 97.5 | 20.2 |  |  | 
6 | COc1cc(NCCCCCCNCCO)c2nccc(C)c2c1.Cl |  | 300 |  |  |  | 99.9 |  |  |  | 
7 | CCN(CCO)CCCCCCNc1cc(OC)cc2c(C)ccnc12.Cl |  | 3.4 |  |  | 95.4 | 79.2 |  |  |  | 
8 | CCCN(CCC)CCCCCCNc1cc(OC)cc2c(C)ccnc12.Cl |  | 333 | 99.9 | 99.9 |  |  | 31 |  |  | 
9 | CCN(C(C)C)C(C)CCCCCNc1cc(OC)cc2c(C)ccnc12.Cl.Cl (stereo unspecified) | 95.4 |  | 100 | 97.3 |  |  |  |  |  | 
10 | CCN(CC)CCCCCCNc1cc(OC)cc2c(C)cc(O)nc12 |  |  |  |  |  |  |  | inactive | 62.8 | inactive
11 | CCN(CC)CCCCCCCNc1cc(OC)cc2c(C)ccnc12.Cl.Cl |  | 96.8 | 99.8 | 73.1 |  | 100 |  |  |  | 
12 | CCN(CC)CCCCCCNc1cc(OC)c(OC)c2c(C)ccnc12.Cl.Cl |  | 401 | 100 | 100 |  | 99.9 | 68 |  |  | 
